High-throughput results from PubChem.
LMPTP block – blocks human LMPTP phosphatase; recombinant LMPTP-A, OMFP fluorogenic substrate, fluorescence intensity; P24666; inhibition, % at 20 µM; hit rate 0.22% among 360,000; AID 651560;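 active means compounds that cut the enzyme signal by at least half of the control window in the single-dose screen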
Target sequence (P24666 whole entry, looked up): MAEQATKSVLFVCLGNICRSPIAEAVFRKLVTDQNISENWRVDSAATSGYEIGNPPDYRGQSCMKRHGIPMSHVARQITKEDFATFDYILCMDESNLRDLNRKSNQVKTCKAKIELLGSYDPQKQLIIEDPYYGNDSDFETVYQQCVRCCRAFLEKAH
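Test system: LMPTP-A phosphatase enzyme. Amount: LMPTP-A at 0.625 nM final in the reaction. Reagent: OMFP substrate, 400 µM final. Times: 50 min at room temperature. Signal: endpoint fluorescence intensity from OMFP dephosphorylation. Read-out basis: % inhibition. Benchmarks: no-enzyme and uninhibited controls.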
STEP inh – blocks human striatal-enriched tyrosine phosphatase; inhibition, % at 20 µM; recombinant STEP, OMFP fluorogenic substrate, fluorescence; hit rate 0.25% among 360,000;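 active means inhibition at 20 µM, scaled per plate between control wells, above about 37%, limit read from the data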
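System: isolated STEP enzyme; schedule: 20 min enzyme reaction at room temperature, protected from light; medium: Bis-Tris buffer pH 6.0, 2.5 mM DTT, 0.005% Tween 20; signal: fluorescence, 480/540 nm; dosing: single compound dose of 20 µM, 1% DMSO final; also added: OMFP substrate, 25 µM final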
DNMT1 block – DNMT1 (human) enzyme inhibition; P26358; DNMT1 molecular beacon, Hinp1I cleavage, fluorescence; inhibition (reported as % activation of signal), % at 10 µM; hit rate 0.83% among 360,000; AID 588458; in the data active means inhibition above about 50%
SUMO1 PPI mod – alters human SUMO1 binding to SIM partners; P63165; SUMO1 binding to a labelled peptide, TR-FRET, 1 h; inhibition, % at 20 µM; hit rate 0.33% among 360,000; AID 602429; in the data active means inhibition above about 37%
Target sequence (P63165 whole entry, looked up): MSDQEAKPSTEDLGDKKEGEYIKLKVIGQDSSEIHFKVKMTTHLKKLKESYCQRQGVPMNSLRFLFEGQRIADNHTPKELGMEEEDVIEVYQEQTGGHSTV
CSN inh – blocks human CSN-mediated cullin deneddylation. Q92905. Purified CSN, SCF-Nedd8-OG deneddylation, fluorescence polarization. inhibition, % at 12.5 µM. hit rate 0.38% among 360,000. AID 651999;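 active means pattern-corrected inhibition above about 35%, with an unprinted fluorescence ratio check between 0.5 and 1.5, limit read from the data, passing the limit was not always enough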
Target sequence (Q92905 whole entry, looked up, one chain of several): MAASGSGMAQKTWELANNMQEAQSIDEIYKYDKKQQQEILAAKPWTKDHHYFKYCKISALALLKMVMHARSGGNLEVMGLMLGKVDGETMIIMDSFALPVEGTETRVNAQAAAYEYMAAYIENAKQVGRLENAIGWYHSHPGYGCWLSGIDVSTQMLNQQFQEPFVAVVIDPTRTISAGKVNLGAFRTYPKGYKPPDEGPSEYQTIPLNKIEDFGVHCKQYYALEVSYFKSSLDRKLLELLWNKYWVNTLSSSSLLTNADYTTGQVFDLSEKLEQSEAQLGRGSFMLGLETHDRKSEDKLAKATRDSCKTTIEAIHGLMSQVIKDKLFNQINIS
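Assay system: HEK293T-derived human Csn5 enzyme; quantity: 0.24 nM enzyme; medium: Tris/NaCl/DTT buffer, pH 7.5; also added: substrate SCFSkp2-Nedd8OG, 10 nM; doses: 12.5 µM compound; schedule: 90 min reaction at room temperature; signal: FP; read-out: % inhibition of substrate cleavage by Csn5; benchmarks: substrate-only high control, full reaction low control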
Scp-1 inhibitor – blocks human Scp-1 phosphatase activity | AID 493091 | Q9GZU7 | hit rate 0.88% among 340,000 | inhibition, % at 20 µM | Recombinant Scp1, phosphopeptide, malachite green phosphate absorbance;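 active means inhibition above about 50% at 20 µM, limit read from the data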
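System: SCP-1 catalytic domain; Reagent: Phospho 17-mer peptide substrate; Doses: one concentration, 20 µM, with 1.0% DMSO; Incubation: 45 min room-temperature reaction, 5 min colour, 30 min stabiliser; Signal: Phosphate-binding colour reagent, absorbance read at 630 nm.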
Numbers stand for hits; 0 = inactive; - = no result given; + = active, no number. This is a sample that favours compounds with a hit; in the whole collection about 1.9% have one here.

SMILES	LMPTP block	STEP inh	DNMT1 block	SUMO1 PPI mod	CSN inh	Scp-1 inhibitor
Cc1nc(N)nc(N)c1/C=C/C(C)(C)c1ccc(Cl)cc1	81	0	0	0	0	0
c1ccc(-c2nnc(-c3ccco3)o2)cc1	0	0	0	0	0	0
COc1ccc(C(=O)OCC(=O)Nc2sccc2C(N)=O)cc1OC	0	0	0	0	0	0
Cc1cc(/C=C2/SC(=S)N(c3cccc(C(F)(F)F)c3)C2=O)c(C)n1-c1cccnc1	0	0	50.8	0	52.9	0
Cc1ccc(C(=O)OCC(=O)NCc2ccco2)cc1	0	0	0	0	0	0
C=C(Cl)COc1ccc2c(CC)cc(=O)oc2c1	0	0	0	0	0	0
CCN(CC(=O)Nc1c(F)cccc1F)C(=O)/C=C/c1ccc2ccccc2n1	71	42	102	77	0	86
COc1ccc(-n2sc3ccc(F)cc3c2=O)cc1	0	0	0	0	0	81
CC(=O)c1cc(NC(=O)c2ccc(C)cc2)c(=O)oc1/C=C/N(C)C	0	0	0	0	60.5	0
CN(C)CCCn1c2c3ccccc3ccc2c2oc(=O)c3ccccc3c21	0	0	77	0	0	0
C=CCN1C(=O)/C(=C/c2ccc(O)c(OC)c2)S/C1=N/c1nccs1	0	0	0	0	83	0
Cc1ccc(NC(=O)C2C3CCC(O3)C2C(=O)O)c(Br)c1 (stereo not drawn)	0	0	0	0	0	0
O=C1C2CCCN2C(=S)N1c1cc(Cl)ccc1Cl (stereo not drawn)	0	0	0	0	0	0
CCOc1ccccc1CNC(=O)C1CCN(S(=O)(=O)N2CCC(C)CC2)CC1	0	0	0	0	0	-
COc1ccc(OC)c(NC(=O)CCC(=O)N(Cc2ccc(OC)c(OC)c2)c2nccs2)c1	0	0	0	0	43.4	0
Cn1cc(/C=C2/SC(=O)N(c3ccccc3)C2=O)c2ccccc21	0	0	0	0	0	0
O=C(NC(=S)Nc1cc([N+](=O)[O-])ccc1O)c1ccc2c(c1)OCO2	58	0	0	0	0	0
O=C1CN(C(=O)NCC(=O)N[C@H](C(=O)O)c2ccccc2)c2ccccc2N1	0	0	0	0	0	0
CC(=O)c1ccc(NC(=O)C2CC(=O)N(C(C)C)C2)cc1 (stereo not drawn)	0	0	0	0	0	0
COC(=O)C[C@H]1C[C@H]2c3cc(NC(=O)Nc4ccc(C(F)(F)F)cc4)ccc3O[C@H]2[C@@H](CO)O1	0	0	0	0	0	-
Cc1ccc(NC(=O)CN2C(=O)S/C(=C\c3ccc(-c4cccc(C(=O)O)c4C)o3)C2=O)cc1C	81.8	68.4	53.3	0	0	92.0
Cn1c(CC(=O)NNC(=O)c2ccc(F)cc2Cl)nc2ccccc21	0	0	0	43.5	0	0
CSc1cccc(NC(=S)NC(=O)CCc2ccccc2)c1	0	0	0	38.3	0	0
CCCCN(C)C1=CC2=CC(=C(C#N)C#N)CCC2CC1 (stereo not drawn)	0	0	+	0	0	0
CCOC(=O)N1CCC(NC(=O)C2CCN(S(=O)(=O)c3c(C)noc3C)CC2)CC1	0	0	0	0	0	0
SMILES	LMPTP block	STEP inh	DNMT1 block	SUMO1 PPI mod	CSN inh	Scp-1 inhibitor
c1ccc(CN2CCC(Nc3nc(-c4ccccc4)nc4ccccc34)CC2)cc1	80.0	0	0	0	0	0
N#Cc1c(N2CCCC2)nc(N)c2c(N)nc(N3CCCC3)cc12	0	60.4	117.8	47.8	55.3	0
COc1cc(C2/C(=C(\O)c3ccc4c(c3)CC(C)O4)C(=O)C(=O)N2CC2CCCO2)cc(OC)c1OC (stereo not drawn)	0	0	0	0	0	0
Cc1ccc2c(c1)N(CC(=O)N1CCCCC1)C(=O)CO2	0	0	0	0	0	0
Cc1ccc(C2(COC(=O)C(C)C)CO2)c(OC(=O)C(C)C)c1 (stereo not drawn)	0	0	0	0	0	0
CCC1CCCCN1CCCNC(=O)COc1cc(=O)n(C)c2ccccc12 (stereo not drawn)	0	0	0	44	0	0
Cc1ccc(S(=O)(=O)N2C[C@H]3[C@H]4C(=O)N(c5ccccc5)C(=O)[C@H]4C[C@H](OC(=O)NC4CC4)[C@@]3(O)C2)cc1	0	0	0	0	0	-
C=C(C)C(=O)Oc1ccc(N=Nc2ccc(C)cc2)ccc1=O	0	0	95.4	47.5	0	85.4
COc1ccc(-n2c(SCCNCCO)nc3sc4c(c3c2=O)CCCC4)cc1	0	0	0	0	0	0
CC(C(=O)N(C)C1CCS(=O)(=O)C1)N1C(=O)/C(=C/c2ccco2)SC1=S (stereo not drawn)	0	0	0	0	0	0
CC(C)C(C(=O)O)N1C(=O)/C(=C/C=C/c2ccco2)SC1=S (stereo not drawn)	78	92	85	108	0	97
COCCNC(=O)CCc1nnc(Cc2ccc(-c3ccccc3)cc2)o1	0	0	0	0	115	0
O=C(O)c1ccccc1NS(=O)(=O)c1cccc(-n2sc3ccccc3c2=O)c1	0	0	0	0	0	94.9
Cn1c(SCC(=O)c2ccc3c(c2)Cc2ccccc2-3)nnc1-c1ccccc1	0	0	0	0	74.4	0
CS(=O)(=O)c1ccc(Nc2nc(C(N)c3ccccc3Cl)cs2)cc1 (stereo not drawn)	0	0	0	0	0	-
CNc1cc(C)c(C#N)c2nc3ccccc3n12	0	0	0	0	0	0
O=C1NN=C(CSc2n[nH]c(=S)s2)CS1	0	0	0	50	0	0
C=C(C)CNC(=O)CCc1nnc(C2(c3ccc(Cl)cc3)CCC2)o1	0	0	0	0	0	0
Cc1ccc(-c2csc3nc(-c4ccncc4)[nH]c(=O)c23)cc1	0	0	0	0	43.7	0
O=C(C[C@H]1C[C@H](C(=O)N2CCCCC2)[C@@]2(CCc3ccccc3)c3[nH]c4ccc(Cl)cc4c3CCN2C1=O)NCCc1ccccn1	0	0	0	0	0	0
O=C(Nc1ccc2nc(-c3ccco3)c(-c3ccco3)nc2c1)NC1CC1	70.5	54.2	92.6	75.9	0	92.2
O=C(NCc1ccco1)c1ccc(Cn2cc([N+](=O)[O-])cn2)o1	0	0	0	0	0	0
O=C1C(Nc2ccc(O)cc2)=C/C(=N/S(=O)(=O)c2cccs2)c2ccccc21	0	0	67.3	52.1	0	0
CC(=O)c1nn(-c2cccc(Br)c2)cc1C(=O)c1ccco1	0	0	0	0	0	0
CC(C(=O)Nc1ccccc1Br)N1c2cccc3cccc(c23)S1(=O)=O (stereo not drawn)	0	0	0	0	0	0
Cc1ccc(NCCN(C)C)c2c(=O)c3cc(O)ccc3sc12	0	0	57	0	0	0
